Test results from ChEMBL document CHEMBL1128678, “Preparation of 18F-labeled muscarinic agonist with M2 selectivity” (J Med Chem, 1995).
Several values for one entry are separate records, joined by “and”; a condition that tells them apart may be missing. Equal entries are not always repeated. Each block holds one compound with its values, some of them ahead of it.

How the values were obtained:
[1] = test system: Rattus norvegicus; experiment: In vivo biodistribution in blood after 60 min of administration in rat; format: ADME, organism-based; details: 1 h
In short: (§1)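 [18F] tracer formulated in PBS with under 10% ethanol; 15 μCi given by tail vein to Sprague-Dawley rats (200–250 g). Groups of five sacrificed at 15, 60 or 120 min. Brain dissected into 11 regions, with blood, heart, bone and lung also collected. Tissues weighed and counted, and % ID/g calculated; n = 5 or 6.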

[2] = test system: Rattus norvegicus; experiment: In vivo biodistribution in LT-CTX at 60 min for no inhibitor was co-injected in rat; format: ADME, organism-based; details: 1 h
[3] = test system: Rattus norvegicus; experiment: In vivo biodistribution in heart at 60 min for no inhibitor was co-injected in rat; format: ADME, organism-based; details: 1 h
[4] = In vivo biodistribution in heart after 120 min of administration.; format: ADME, organism-based; details: 2 h; in short: as §1
[5] = test system: Rattus norvegicus; experiment: In vivo biodistribution in PONS after 60 min of administration in rat; format: ADME, organism-based; details: 1 h; in short: as §1
[6] = test system: Rattus norvegicus; experiment: In vivo biodistribution in bone after 15 min of administration in rat; format: ADME, organism-based, Bone element; details: 0.25 h; in short: as §1
[7] = test system: Rattus norvegicus; experiment: In vivo biodistribution in blood at 60 min for no inhibitor was co-injected in rat; format: ADME, organism-based; details: 1 h
[8] = test system: Rattus norvegicus; experiment: In vivo biodistribution in LT-STR after 120 min of administration in rat; format: ADME, organism-based; details: 2 h; in short: as §1
[9] = In vivo biodistribution in bone at 60 min for no inhibitor was co-injected in rat; format: ADME, organism-based, Bone element; details: 1 h
[10] = test system: Rattus norvegicus; experiment: In vivo biodistribution in CBLL after 15 min of administration in rat; format: ADME, organism-based; details: 0.25 h; in short: as §1
[11] = test system: Rattus norvegicus; experiment: In vivo biodistribution in LT-HIPP after 60 min of administration in rat; format: ADME, organism-based; details: 1 h; in short: as §1
[12] = test system: Rattus norvegicus; experiment: In vivo biodistribution in heart after 15 min of administration in rat; format: ADME, organism-based; details: 0.25 h; in short: as §1
[13] = test system: Rattus norvegicus; experiment: In vivo biodistribution in LT-CTX after 60 min of administration in rat; format: ADME, organism-based; details: 1 h; in short: as §1
[14] = test system: Rattus norvegicus; experiment: In vivo biodistribution in MEDULL after 15 min of administration in rat; format: ADME, organism-based; details: 0.25 h; in short: as §1
[15] = test system: Rattus norvegicus; experiment: In vivo biodistribution in heart at 60 min as a function of 5 nM of (R,R) IQNB (inhibitor) in rat; format: ADME, organism-based; details: 1 h
[16] = test system: Rattus norvegicus; experiment: In vivo biodistribution in MEDULL after 60 min of administration in rat; format: ADME, organism-based; details: 1 h; in short: as §1
[17] = test system: Rattus norvegicus; experiment: In vivo biodistribution in LT-THAL after 60 min of administration in rat; format: ADME, organism-based; details: 1 h; in short: as §1
[18] = test system: Rattus norvegicus; experiment: In vivo biodistribution in LT-THAL after 120 min of administration in rat; format: ADME, organism-based; details: 2 h; in short: as §1
[19] = test system: Rattus norvegicus; experiment: In vivo biodistribution in CBLL after 120 min of administration in rat; format: ADME, organism-based; details: 2 h; in short: as §1
[20] = test system: Rattus norvegicus; experiment: In vivo biodistribution in LT-STR after 15 min of administration in rat; format: ADME, organism-based; details: 0.25 h; in short: as §1
[21] = test system: Rattus norvegicus; experiment: In vivo biodistribution in MEDULL after 120 min of administration in rat; format: ADME, organism-based; details: 2 h; in short: as §1
[22] = test system: Rattus norvegicus; experiment: In vivo biodistribution in PONS after 15 min of administration in rat; format: ADME, organism-based; details: 0.25 h; in short: as §1
[23] = test system: Rattus norvegicus; experiment: In vivo biodistribution in LT-HIPP after 120 min of administration in rat; format: ADME, organism-based; details: 2 h; in short: as §1
[24] = test system: Rattus norvegicus; experiment: In vivo biodistribution in lung after 60 min of administration in rat; format: ADME, organism-based; details: 1 h; in short: as §1
[25] = test system: Rattus norvegicus; experiment: In vivo biodistribution in LT-CTX after 15 min of administration in rat; format: ADME, organism-based; details: 0.25 h; in short: as §1
[26] = test system: Rattus norvegicus; experiment: In vivo biodistribution in LT-STR at 60 min for no inhibitor was co-injected in rat; format: ADME, organism-based; details: 1 h
[27] = test system: Rattus norvegicus; experiment: In vivo biodistribution in lung after 15 min of administration in rat; format: ADME, organism-based; details: 0.25 h; in short: as §1
[28] = test system: Rattus norvegicus; experiment: In vivo biodistribution in heart after 60 min of administration in rat; format: ADME, organism-based; details: 1 h; in short: as §1
[29] = test system: Rattus norvegicus; experiment: In vivo biodistribution in heart at 60 min as a function of 500 nM of (R,S) -fluoromethyl QNB(inhibitor) in rat; format: ADME, organism-based; details: 1 h
[30] = test system: Rattus norvegicus; experiment: In vivo biodistribution in lung after 120 min of administration in rat; format: ADME, organism-based; details: 2 h; in short: as §1
[31] = test system: Rattus norvegicus; experiment: In vivo biodistribution in lung at 60 min for no inhibitor was co-injected in rat; format: ADME, organism-based; details: 1 h
In short: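 [18F]tracer formulated in phosphate-buffered saline (<10% ethanol), 15 μCi injected via tail vein into Sprague-Dawley rats (200–250 g); no inhibitor co-injected. Animals sacrificed in groups of five at 60 min postinjection. Lung sample collected, weighed, counted for activity, and % ID/g calculated (n = 5 or 6).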

[32] = test system: Rattus norvegicus; experiment: In vivo biodistribution in blood after 120 min of administration in rat; format: ADME, organism-based; details: 2 h; in short: as §1
[33] = test system: Rattus norvegicus; experiment: In vivo biodistribution in LT-THAL at 60 min for no inhibitor was co-injected in rat; format: ADME, organism-based; details: 1 h
[34] = test system: Rattus norvegicus; experiment: In vivo biodistribution in LT-HIPP at 60 min for no inhibitor was co-injected in rat; format: ADME, organism-based; details: 1 h
[35] = test system: Rattus norvegicus; experiment: In vivo biodistribution in LT-CTX at 60 min for no inhibitor was co-injected co-injected in rat; format: ADME, organism-based; details: 1 h
[36] = test system: Rattus norvegicus; experiment: In vivo biodistribution in MEDULL at 60 min for no inhibitor was co-injected in rat; format: ADME, organism-based; details: 1 h
[37] = test system: Rattus norvegicus; experiment: In vivo biodistribution in blood after 15 min of administration in rat; format: ADME, organism-based; details: 0.25 h; in short: as §1
[38] = test system: Rattus norvegicus; experiment: In vivo biodistribution in LT-CTX after 120 min of administration in rat; format: ADME, organism-based; details: 2 h; in short: as §1
[39] = test system: Rattus norvegicus; experiment: In vivo biodistribution in PONS after 120 min of administration in rat; format: ADME, organism-based; details: 2 h; in short: as §1
[40] = test system: Rattus norvegicus; experiment: In vivo biodistribution in CBLL after 60 min of administration in rat; format: ADME, organism-based; details: 1 h; in short: as §1
[41] = test system: Rattus norvegicus; experiment: In vivo biodistribution in bone after 120 min of administration in rat; format: ADME, organism-based, Bone element; details: 2 h; in short: as §1
[42] = test system: Rattus norvegicus; experiment: In vivo biodistribution in LT-HIPP after 15 min of administration in rat; format: ADME, organism-based; details: 0.25 h; in short: as §1
[43] = test system: Rattus norvegicus; experiment: In vivo biodistribution in LT-STR after 60 min of administration in rat; format: ADME, organism-based; details: 1 h; in short: as §1
[44] = test system: Rattus norvegicus; experiment: In vivo biodistribution in CBLL at 60 min for no inhibitor was co-injected in rat; format: ADME, organism-based; details: 1 h
[45] = test system: Rattus norvegicus; experiment: In vivo biodistribution in bone after 60 min of administration in rat; format: ADME, organism-based, Bone element; details: 1 h; in short: as §1
[46] = biological target: T1, Muscarinic acetylcholine receptor M2 (Rattus norvegicus, UniProt P10980); experiment: In vitro binding affinity towards Muscarinic acetylcholine receptor M2 was determined by measuring its ability to displace [3H]-AF-DX 384 from rat heart membranes; parameters: species or system Membrane
T1 sequence (P10980 whole entry): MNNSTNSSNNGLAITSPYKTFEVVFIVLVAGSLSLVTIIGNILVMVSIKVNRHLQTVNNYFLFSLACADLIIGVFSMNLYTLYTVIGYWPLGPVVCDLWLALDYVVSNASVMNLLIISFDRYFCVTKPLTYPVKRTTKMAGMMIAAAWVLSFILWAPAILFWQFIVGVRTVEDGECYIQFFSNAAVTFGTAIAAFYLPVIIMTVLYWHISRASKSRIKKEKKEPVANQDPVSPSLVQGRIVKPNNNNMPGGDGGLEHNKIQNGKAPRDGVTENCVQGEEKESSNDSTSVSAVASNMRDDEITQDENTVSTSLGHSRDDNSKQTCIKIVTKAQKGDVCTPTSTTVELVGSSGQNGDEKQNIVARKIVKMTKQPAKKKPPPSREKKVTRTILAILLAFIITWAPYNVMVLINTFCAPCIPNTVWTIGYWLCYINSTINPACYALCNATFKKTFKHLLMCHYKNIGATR
In short: (§2)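 Displacement binding performed by NovaScreen. For M1, the tracer was [3H]pirenzepine with bovine striatal membranes. For M2, it was [3H]AF-DX 384 with rat heart membranes. Ki values in nM were calculated by LIGAND analysis.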

[47] = biological target: Muscarinic acetylcholine receptor M3 (Cavia porcellus, UniProt Q8VH26); experiment: In vitro binding affinity towards Muscarinic acetylcholine receptor M3 was determined by measuring its ability to displace [3H]-N-methyl- Scopolamine from guinea pig ileum; format: tissue-based
Sequence of Muscarinic acetylcholine receptor M3 (Q8VH26 whole entry): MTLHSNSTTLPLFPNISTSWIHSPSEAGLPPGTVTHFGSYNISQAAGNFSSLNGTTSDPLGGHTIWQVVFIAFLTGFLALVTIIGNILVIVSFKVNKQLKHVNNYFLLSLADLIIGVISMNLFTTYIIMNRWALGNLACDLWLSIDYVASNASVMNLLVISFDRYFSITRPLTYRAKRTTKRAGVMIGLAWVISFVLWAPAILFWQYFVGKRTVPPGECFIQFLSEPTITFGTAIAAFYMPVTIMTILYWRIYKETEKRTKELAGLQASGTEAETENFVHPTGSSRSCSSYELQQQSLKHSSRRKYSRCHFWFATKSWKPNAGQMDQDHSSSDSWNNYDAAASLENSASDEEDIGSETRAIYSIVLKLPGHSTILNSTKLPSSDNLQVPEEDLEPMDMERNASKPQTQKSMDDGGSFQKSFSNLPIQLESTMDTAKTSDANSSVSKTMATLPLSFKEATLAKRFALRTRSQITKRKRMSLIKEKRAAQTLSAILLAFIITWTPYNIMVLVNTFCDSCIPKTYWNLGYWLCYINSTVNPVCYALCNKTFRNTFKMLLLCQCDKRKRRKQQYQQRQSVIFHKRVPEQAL

[48] = biological target: T2, Muscarinic acetylcholine receptor M1 (Bos taurus, UniProt Q8WMX0); experiment: In vitro binding affinity towards Muscarinic acetylcholine receptor M1 was determined by measuring its ability to displace [3H]pirenzepine from bovine striatal membranes; parameters: species or system Striatum, Membrane; in short: as §2
T2 sequence (Q8WMX0 whole entry): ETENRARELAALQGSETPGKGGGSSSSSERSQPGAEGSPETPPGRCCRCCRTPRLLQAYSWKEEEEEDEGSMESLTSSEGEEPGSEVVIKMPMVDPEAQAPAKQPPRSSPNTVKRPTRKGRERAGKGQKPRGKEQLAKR

Compound: CN1CC=C(c2nsnc2SCCC[18F])CC1
- ID/g [1]: 0.124%
- ID/g [2]: 0.484% and 0.52%
- ID/g [3]: 0.171%
- ID/g [4]: 0.096%
- ID/g [5]: 0.385%
- ID/g [6]: 0.225%
- ID/g [7]: 0.126% and 0.13% and 0.18%
- ID/g [8]: 0.123%
- ID/g [9]: 0.501%
- ID/g [10]: 0.766%
- ID/g [11]: 0.363%
- ID/g [12]: 0.324%
- ID/g [13]: 0.368%
- ID/g [14]: 0.788%
- ID/g [15]: 0.13% and 0.43% and 0.49% and 0.46% and 0.44% and 0.54% and 0.63% and 0.42%
- ID/g [16]: 0.438%
- ID/g [17]: 0.293%
- ID/g [18]: 0.153%
- ID/g [19]: 0.154%
- ID/g [20]: 0.861%
- ID/g [21]: 0.226%
- ID/g [22]: 0.824%
- ID/g [23]: 0.119%
- ID/g [24]: 0.261%
- ID/g [25]: 1.125%
- ID/g [26]: 0.448% and 0.46% and 0.64%
- ID/g [27]: 0.871%
- ID/g [28]: 0.121%
- ID/g [29]: 0.17% and 0.44% and 0.43% and 0.39% and 0.48% and 0.56% and 0.61%
- ID/g [30]: 0.156%
- ID/g [31]: 0.372%
- ID/g [32]: 0.1%
- ID/g [33]: 0.413% and 0.45% and 0.56%
- ID/g [34]: 0.429% and 0.47% and 0.65%
- ID/g [35]: 0.7%
- ID/g [36]: 0.529% and 0.63% and 0.71%
- ID/g [37]: 0.181%
- ID/g [38]: 0.139%
- ID/g [39]: 0.238%
- ID/g [40]: 0.285%
- ID/g [41]: 0.993%
- ID/g [42]: 0.826%
- ID/g [43]: 0.353%
- ID/g [44]: 0.382% and 0.44% and 0.47%
- ID/g [45]: 0.762%

Compound: CCCSc1nsnc1C1=CCN(C)CC1
- Ki [46]: 1.5 nM
- Ki [47]: 163 nM
- Ki [48]: 23 nM

Compound: CN1CCC=C(c2nsnc2SCCF)C1
- Ki [46]: 1.8 nM
- Ki [47]: > 10000 nM
- Ki [48]: 25 nM

- Ki [46]: 2.2 nM
- Ki [47]: 79.7 nM
- Ki [48]: 7.4 nM
Compound: CN1CCC=C(c2nsnc2SCCCF)C1

- Ki [46]: 6.3 nM
- Ki [47]: 160 nM
- Ki [48]: 2.3 nM
Compound: CN1CCC=C(c2nsnc2SCCCCCF)C1

Compound: CCCCCSc1nsnc1C1=CCN(C)CC1
- Ki [46]: 4 nM
- Ki [47]: > 10000 nM
- Ki [48]: 36 nM
